# From ChEMBL document CHEMBL1122264, “Synthesis and biological properties of thiophene ring analogues of mianserin” (J Med Chem, 1983)
# Calls of active or inactive are those of the source.
# Experiments:
# [1] = target: Adrenergic receptor alpha; experiment: In vitro binding affinity towards alpha-adreno ceptor of rat forebrain using [3H]prazosin
# How it was run: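 Rat forebrain membranes, [3H]prazosin binding by the Greengrass and Bremner procedure, with ascorbic acid omitted from the incubation medium. Drugs are tested in triplicate over a wide concentration range in a single experiment.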
# [2] = target: T1, Cerebral cortex alpha adrenergic receptor (Bos taurus, UniProt Q28838+P18130); experiment: In vitro binding affinity towards alpha-adrenoceptor of calf cortex membrane Site B using [3H]-clonidine
# T1 sequence (Q28838 whole entry): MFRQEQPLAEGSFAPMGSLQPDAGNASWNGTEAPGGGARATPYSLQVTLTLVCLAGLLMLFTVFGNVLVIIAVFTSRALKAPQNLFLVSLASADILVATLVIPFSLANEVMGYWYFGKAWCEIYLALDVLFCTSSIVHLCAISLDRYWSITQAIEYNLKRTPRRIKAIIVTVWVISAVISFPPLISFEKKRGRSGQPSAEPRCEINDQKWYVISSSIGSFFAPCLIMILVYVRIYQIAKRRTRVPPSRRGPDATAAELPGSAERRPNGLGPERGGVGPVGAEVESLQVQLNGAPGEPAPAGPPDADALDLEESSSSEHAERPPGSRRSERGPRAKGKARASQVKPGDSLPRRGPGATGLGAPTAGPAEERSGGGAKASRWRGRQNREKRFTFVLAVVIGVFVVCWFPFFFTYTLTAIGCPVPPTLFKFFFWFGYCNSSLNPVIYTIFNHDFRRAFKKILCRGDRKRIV
# T1 sequence (P18130 whole entry): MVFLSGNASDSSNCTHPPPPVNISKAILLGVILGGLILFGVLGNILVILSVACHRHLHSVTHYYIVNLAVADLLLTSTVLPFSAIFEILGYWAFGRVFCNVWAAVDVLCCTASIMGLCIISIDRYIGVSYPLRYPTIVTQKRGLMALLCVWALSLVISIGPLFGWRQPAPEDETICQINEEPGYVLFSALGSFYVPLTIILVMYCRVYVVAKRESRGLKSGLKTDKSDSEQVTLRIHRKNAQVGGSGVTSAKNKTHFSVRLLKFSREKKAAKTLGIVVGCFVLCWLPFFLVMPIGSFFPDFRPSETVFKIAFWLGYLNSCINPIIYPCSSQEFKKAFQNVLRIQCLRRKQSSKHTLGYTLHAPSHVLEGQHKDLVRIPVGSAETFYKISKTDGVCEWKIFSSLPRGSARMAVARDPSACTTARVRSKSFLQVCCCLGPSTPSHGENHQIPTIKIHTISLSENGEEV
# Histamine H2 receptor = Histamine H2 receptor (Cavia porcellus, UniProt P47747); experiment: In vitro antihistamine activity by activation of 4-methylhistamine mediated by Histamine H2 receptor; format: functional
# Histamine H2 receptor, sequence (P47747 whole entry): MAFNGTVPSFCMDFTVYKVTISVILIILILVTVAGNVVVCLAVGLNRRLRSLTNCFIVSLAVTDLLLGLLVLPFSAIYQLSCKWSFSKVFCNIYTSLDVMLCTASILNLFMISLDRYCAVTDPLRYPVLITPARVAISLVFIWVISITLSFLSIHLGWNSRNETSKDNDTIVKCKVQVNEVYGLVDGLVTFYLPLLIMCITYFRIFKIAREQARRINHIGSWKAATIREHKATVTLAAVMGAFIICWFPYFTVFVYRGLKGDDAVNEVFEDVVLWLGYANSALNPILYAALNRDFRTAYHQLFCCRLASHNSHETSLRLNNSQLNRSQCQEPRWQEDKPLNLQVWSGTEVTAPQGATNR
# [3] = target: serotonin (5-HT) receptor (Bos taurus); experiment: In vitro binding affinity of serotonin receptor by interacting with high affinity, [3H]serotonin from calf caudate nucleus
# Mus musculus [4] = experiment: Central presynaptic alpha-blockade using [3H]rauwolscine (injected iv 20 min later and the mice were sacrificed at 35 min) (in vivo);value ranges between (1.2-5.9); format: functional; conditions: read-out: ID50 (the source's name)
# How it was run: (§1)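 Mice get test drug or vehicle ip at zero time, then [3H]rauwolscine iv 20 min later, and are sacrificed at 35 min. Displacement is measured in mouse forebrain. […] ID50 and 95% confidence limits follow the Granat method.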
# Mus musculus [5] = experiment: In vivo Antagonism (ip) of 0.1 mg/kg clonidine-induced analgesia (po) determined in phenylquinone-induced writhing assay at 10 mg/kg dose; the ratio being 4/10; format: functional, organism-based
# How it was run: (§2)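 Male mice (18–22 g) receive the test substance ip, then clonidine 0.1 mg/kg po 30 min later. Phenylquinone is given ip 20 min after clonidine. Mice writhing 5–15 min after phenylquinone count as reactors. The result is the number of mice, out of n = 10 per experiment, in which clonidine analgesia is reversed.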
# [6] = (§3) In vitro antihistamine activity, by activation of guinea pig cerebral cortex adenylate cyclase by histamine mediated by both H1 and H2 receptors; format: functional, tissue-based, Cavia porcellus
# How it was run: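 Adenylate cyclase preparation from guinea pig cerebral cortex, activated by histamine (acting via H1 + H2 receptors). Percent inhibition is measured in triplicate over a wide concentration range, and IC50 is calculated from those data. Psychoyos procedure.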
# [7] = target: T1, Cerebral cortex alpha adrenergic receptor; experiment: In vitro binding affinity towards alpha-adrenoceptor of calf cortex membrane Site A using [3H]clonidine
# Mus musculus [8] = species on record: Mus musculus; experiment: Antidepressant potential (duration) by using the behavioral despair model; format: functional
# Rattus norvegicus [9] = experiment: In vivo determination of MHPG-SO4 level in rat whole brain at a dose 30 mg/kg ip administration; format: functional; conditions: route intraperitoneal
# How it was run: (§4)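 Rats were given the test agent or vehicle ip as a suspension in corn starch. They were killed 2 h later, and MHPG-SO₄ was measured in whole brain in μg/g ± SE and as % of vehicle control. Five rats were used per experiment.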
# Rattus norvegicus [10] = experiment: In vivo determination of MHPG-SO4 level in rat whole brain at a dose 0 mg/kg ip administration; format: functional; conditions: route intraperitoneal; how it was run: as §4
# [11] = as §3
# Rattus norvegicus [12] = experiment: In vivo determination of MHPG-SO4 level in rat whole brain at a dose 30 mg/kg ip administration (5 rats); format: functional; conditions: route intraperitoneal; how it was run: as §4
# Mus musculus [13] = experiment: In vivo central presynaptic alpha-blockade using [3H]rauwolscine (injected iv 20 min later and the mice were sacrificed at 35 min); conditions: read-out: ID50
# Rattus norvegicus [14] = experiment: In vivo determination of MHPG-SO4 level in rat whole brain at a dose 10 mg/kg intraperitoneal administration; format: functional
# How it was run: (§5)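 Rats, five per experiment, receive test agent ip as a corn starch suspension and are sacrificed 2 h later. Whole-brain MHPG-SO4 (μg/g) is measured by the Meek and Neff procedure and expressed as a percentage of control, ± SE.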
# Rattus norvegicus [15] = experiment: In vivo determination of MHPG-SO4 level in rat whole brain at a dose 20 mg/kg intraperitoneal administration; format: functional; how it was run: as §5
# Mus musculus [16] = experiment: In vivo central presynaptic alpha-blockade using [3H]rauwolscine in mice (injected iv 20 min later and the mice were sacrificed at 35 min); format: functional; conditions: read-out: ID50 (the source's name); how it was run: as §1
# Rattus norvegicus [17] = experiment: In vivo determination of MHPG-SO4 level in rat whole brain at a dose 20 mg/kg ip administration (5 rats); format: functional; conditions: route intraperitoneal; how it was run: as §5
# Rattus norvegicus [18] = experiment: In vivo determination of MHPG-SO4 level in rat whole brain at a dose 0 mg/kg intraperitoneal administration; format: functional; how it was run: as §5
# Rattus norvegicus [19] = experiment: In vivo determination of MHPG-SO4 level in rat whole brain at a dose 10 mg/kg ip administration (5 rats); format: functional; conditions: route intraperitoneal; how it was run: as §5
# Rattus norvegicus [20] = experiment: In vivo determination of MHPG-SO4 level in rat whole brain at a dose 3 0 mg/kg ip administration; format: functional; conditions: route intraperitoneal; how it was run: as §5
# [21] = target: serotonin (5-HT) receptor (Bos taurus)
# Mus musculus [22] = experiment: In vivo Antagonism (ip) of 0.1 mg/kg clonidine-induced analgesia (po) determined in phenylquinone-induced writhing assay at a dose of 30 mg/kg dose; the ratio is 4/10; format: functional, organism-based; how it was run: as §2
smiles,measurement,setting,value
CN1CCN2c3ccccc3Cc3sccc3C2C1 (stereo unspecified),IC50,[1],300 nM
same,IC50,[2],3 nM
same,IC50,Histamine H2 receptor,7.2 µM
same,IC50,[3],100 nM
same,ED50,Mus musculus [4],2.7 mg/kg
same,Antagonism,Mus musculus [5],Partially active
same,IC50,[6],90 nM
same,IC50,[7],2 nM
CN1CCN2c3ccccc3Cc3ccccc3C2C1.Cl (stereo unspecified) [MIANSERIN HYDROCHLORIDE],IC50,Histamine H2 receptor,3.8 µM
same,Duration,Mus musculus [8],186 s
same,MHPG SO4,Rattus norvegicus [9],0.19 µg/g
same,MHPG_SO4,Rattus norvegicus [10],0.11 µg/g
same,IC50,[11],190 nM
same,Control,Rattus norvegicus [12],180%
same,ED50,Mus musculus [13],3.7 mg/kg
CN1CCN2c3ccccc3Cc3ccsc3C2C1 (stereo unspecified),IC50,[1],1400 nM
same,IC50,[2],3 nM
same,IC50,Histamine H2 receptor,19 µM
same,MHPG_SO4,Rattus norvegicus [14],0.15 µg/g
same,MHPG SO4,Rattus norvegicus [15],0.21 µg/g
same,ED50,Mus musculus [16],3.3 mg/kg
same,Duration,Mus musculus [8],185 s
same,Control,Rattus norvegicus [17],191%
same,MHPG_SO4,Rattus norvegicus [18],0.11 µg/g
same,Control,Rattus norvegicus [19],136%
same,MHPG SO4,Rattus norvegicus [20],0.27 µg/g
same,Control,Rattus norvegicus [12],245%
same,IC50,[6],280 nM
same,IC50,[21],500 nM
same,Antagonism,Mus musculus [22],Partially active
same,IC50,[7],3 nM
